KCNK9 block = human KCNK9 channel inhibition; actives 1.2% (n = 310,000); HEK293 KCNK9, FluxOR thallium flux fluorescence; hits give low values; B-score at 10 µM; AID 488922;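 active means ratio B-score over 3 SD below the library mean, with starting fluorescence within 5 SD of its mean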;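 further: negative B-score means less thallium flux so channel inhibition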
Target sequence (Q9NPC2 whole entry, looked up): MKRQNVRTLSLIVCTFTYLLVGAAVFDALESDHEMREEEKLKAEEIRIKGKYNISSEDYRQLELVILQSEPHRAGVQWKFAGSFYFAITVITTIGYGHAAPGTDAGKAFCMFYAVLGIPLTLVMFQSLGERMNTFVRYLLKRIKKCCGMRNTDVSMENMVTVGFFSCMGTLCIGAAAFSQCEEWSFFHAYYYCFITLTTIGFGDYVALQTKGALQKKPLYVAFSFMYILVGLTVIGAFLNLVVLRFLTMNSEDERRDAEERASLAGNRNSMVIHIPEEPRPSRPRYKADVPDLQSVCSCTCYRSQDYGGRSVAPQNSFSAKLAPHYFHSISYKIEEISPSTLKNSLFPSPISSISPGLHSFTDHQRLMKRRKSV
KCC2 mod = KCC2 (human) Cl- transport modulation; KCC2 cells, thallium flux FluoZin-2 fluorescence; AID 1456; actives 2.2% (n = 190,000); B-score of Tl+ flux slope (higher = more flux/activation; lower = inhibition) at 10 µM;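 active means thallium flux slope and its plate-corrected score both differing from the plate sample mean at a set confidence after two filtering rounds, in either direction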;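 further: slope of fluorescence scaled to starting intensity during 10 to 20 s after thallium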
KCNQ1 inh = human KCNQ1 channel inhibition; P51787; CHO-K1 KCNQ1, FluxOR thallium flux fluorescence; hits give high values; B-score at 10 µM; actives 1.3% (n = 310,000); AID 2642;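 active means compounds whose thallium flux B-score, printed positive for inhibition, exceeds three library SD while starting fluorescence stays within three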;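 further: channel opened by potassium depolarization with thallium stimulus after 20 min compound exposure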
KCNK3 inh = human KCNK3 channel inhibition, primary screen. CHO-KCNK3 thallium flux, FluxOR fluorescence; hits give low values. O14649. AID 602410. B-score at 10 µM. actives 0.84% (n = 340,000);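 active means B-score under library mean minus 4 SD, starting fluorescence ratio at most library mean plus 5 SD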;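 further: more negative B-score means stronger inhibition of thallium flux through KCNK3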
Target sequence (O14649 whole entry, looked up): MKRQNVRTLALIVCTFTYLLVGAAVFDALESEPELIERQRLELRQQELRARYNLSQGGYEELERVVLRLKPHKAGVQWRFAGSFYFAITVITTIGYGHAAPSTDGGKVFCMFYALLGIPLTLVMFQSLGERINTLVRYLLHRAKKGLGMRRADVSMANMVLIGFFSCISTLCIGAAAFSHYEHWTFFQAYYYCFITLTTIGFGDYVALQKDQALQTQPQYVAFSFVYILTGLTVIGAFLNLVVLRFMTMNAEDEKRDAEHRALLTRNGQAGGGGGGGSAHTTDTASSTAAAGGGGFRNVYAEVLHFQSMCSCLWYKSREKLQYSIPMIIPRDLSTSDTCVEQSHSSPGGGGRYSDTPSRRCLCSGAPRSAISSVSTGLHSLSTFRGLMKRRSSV
hERG protect = hERG (human) protection from proarrhythmic block; Q12809; CHO-hERG, FluxOR thallium flux, dofetilide IC70 present; activation (rescue from dofetilide block), less the hit threshold, % at 10 µM; actives 0.51% (n = 310,000);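 active means activation above the mean of controls blocked by dofetilide plus 5 SD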;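 further: thallium influx through hERG after potassium depolarization seen as dye fluorescence rise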
KCNQ1 act = human KCNQ1 channel potentiation or activation; actives 0.35% (n = 310,000); B-score at 10 µM; P51787; CHO-K1 KCNQ1, thallium flux FluxOR fluorescence; hits give high values; AID 2648;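 active means fluorescence ratio B-score, a plate-corrected score, at least three library SD, with initial intensity B-score within 5 SD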
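Doses: Single concentration per compound, DMSO matched to controls | Test system: KCNQ1-transfected CHO-K1 cells | Timing: 90 min dye loading and 20 min compound exposure, both at room temperature | Measured by: Kinetic FluxOR thallium fluorescence, 10-s 1-Hz baseline, 110-s post-stimulus read | Medium: Assay buffer with matched DMSO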
KCC2 secondary = KCC2 (human) modulation, secondary assay; shares compounds with KCC2 mod; HEK293-KCC2, thallium flux, FluoZin2 fluorescence; hits give high values; normalised thallium flux (F/F0 slope) at 10 µM; actives 15% (n = 3,700);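 active means thallium flux slope above the same plate's solvent-only control mean plus 3 SD; inconclusive means the two replicate wells disagree; inactive means no significant difference from solvent-only control wells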
KCC2 bumet counter = thallium flux despite bumetanide block in KCC2 cells, secondary assay 3; actives 49% (n = 3,700); AID 1714; shares compounds with KCC2 mod; HEK293-KCC2 + bumetanide/ouabain, thallium flux FluoZin2; hits give high values; normalized thallium flux at 10 µM;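 active means thallium entry rate above the same plate's blocked-transporter control wells by more than 3 SD; inconclusive means the two repeat wells disagree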;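 further: raw slope of fluorescence over initial fluorescence between 10 and 20 s after thallium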
KCC2 sec2 = confirmation of human KCC2 transport modulators | normalized thallium flux at 10 µM | AID 1715 | actives 23% (n = 3,700) | shares compounds with KCC2 mod | HEK293-KCC2, thallium flux FluoZin2 fluorescence; actives lie on both sides; F/F0 rise rate, 10–20 s post-thallium;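 active means thallium flux slope more than 3 SD above or below the plate's solvent-only control mean, mostly below; inconclusive means the two repeat wells disagreed; inactive means no significant shift from solvent-only controls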;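 further: raw slope with 0.1% DMSO as baseline and bumetanide as block control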
HEK counter1 = parental HEK flux effect, counter-screen | shares compounds with KCC2 mod | HEK293 parental cells, thallium flux FluoZin2, ouabain; baseline-ratio fluorescence slope, 10–20 s after thallium | thallium flux rate (normalised fluorescence) at 10 µM | actives 46% (n = 3,700) | AID 1716;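 active means thallium flux rate significantly above the same plate's solvent-only control wells, beyond their mean plus 3 SD; inconclusive means the two replicate wells gave conflicting results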
KCC2 ouabain = confirmation of human KCC2 modulators with ouabain. shares compounds with KCC2 mod. HEK293-KCC2, thallium flux FluoZin2 fluorescence; bidirectional: low = inhibitor, high = activator. raw Tl+ flux slope (below DMSO = inhibition, above = activation) at 10 µM. actives 48% (n = 3,700). AID 1717;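 active means thallium flux slope beyond 3 SD from same-plate DMSO control mean in most replicates, usually higher, sometimes lower; inconclusive means repeat tests gave conflicting results; inactive means no significant difference from controls in most replicates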;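 further: slope of initial-normalized fluorescence between seconds 10 and 20 after thallium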
HEK293 Tl flux2 = acts in parental HEK cells, second KCC2 counter-screen | shares compounds with KCC2 mod | HEK293 parental, thallium flux FluoZin-2 fluorescence slope | thallium flux slope at 10 µM | actives 33% (n = 3,700);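 active means thallium flux slope above the same plate's solvent-control mean plus 3 SD in both duplicate wells; inconclusive means duplicate wells that disagreed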;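 further: run without ouabain in cells lacking the KCC2 cotransporter; slope of fluorescence scaled to its starting value between 10 and 20 s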
* hit, by the source's call; i = inactive; u = inconclusive; x = not tested or not shown. Hits are enriched below; roughly 4.1% of the tested compounds scored in any of these assays.

SMILES	KCNK9 block	KCC2 mod	KCNQ1 inh	KCNK3 inh	hERG protect	KCNQ1 act	KCC2 secondary	KCC2 bumet counter	KCC2 sec2	HEK counter1	KCC2 ouabain	HEK293 Tl flux2
Oc1cccc2ccc(/C=C/c3cccs3)nc12	i	14.9*	i	i	-14.6	i	0.00962	0.0186*	0.0316	0.0129*	u	0.0111
O=C(Nc1ccccc1F)C1COc2ccccc2O1 (stereo not drawn)	i	x	i	i	-8.9	i	x	x	x	x	x	x
CN1C(C(=O)NCc2cccc(Br)c2)CC2Cn3c(nc4cc(Cl)c(Cl)cc43)C21 (stereo not drawn)	i	-3.4*	i	i	-13.7	i	0.0085	0.00613	0.033	0.00737	0.0181	0.00998
O=C1S/C(=C/c2ccc(N3CCOCC3)o2)C(=O)N1Cc1ccc(F)cc1	i	x	i	i	-11.8	i	x	x	x	x	x	x
CCn1c(-c2ccccc2)c(C(=O)CCl)c2ccccc21	i	-4.31*	i	i	-12.7	i	0.0055	0.00277*	0.0285	0.00488*	0.0166*	0.00796*
O=C(NC(=S)Nc1ccccc1N1CCCC1)c1ccc(F)cc1	i	16*	i	i	-9.4	i	0.0178*	0.0502*	0.0352	0.0484*	0.0393*	0.0154*
O=C(N/N=C/C(Br)=C/c1ccccc1)c1n[nH]c2c1CCC2	i	x	i	i	-13.6	i	0.00775	0.00663	0.0282	0.00702	u	0.00988
CNC(=O)COc1ccc(S(=O)(=O)N2CCCC2)cc1	i	x	i	i	-6.2	i	x	x	x	x	x	x
COc1ccccc1/C=C/C=N/n1c(-c2ccc(F)cc2)n[nH]c1=S	i	5.32*	i	i	-10.5	i	0.0105	0.0149*	0.0342	0.0111*	0.0226	0.0107
O=C1CCN(Cc2ccc(Cl)cc2Cl)C(=O)N1	x	x	x	i	x	x	x	x	x	x	x	x
CCc1ccccc1Nc1nc(N)nc(COC(=O)CCC(=O)c2ccc(F)cc2)n1	x	x	x	i	x	x	x	x	x	x	x	x
Cc1cc(C(=O)Nc2ccc(Nc3ccccc3)cc2)ccc1[N+](=O)[O-]	i	x	i	i	-9.8	i	x	x	x	x	x	x
CCCCSCCCNC(=O)CCCN1C(=O)c2ccccc2Sc2ncccc21	i	x	i	i	-3.2	i	x	x	x	x	x	x
O=C(CCOc1ccccc1)N1CCN(S(=O)(=O)c2cccs2)CC1	i	-1.06	i	i	-9.4	i	x	x	x	x	x	x
C/C(=N\NC(=O)C(O)c1ccccc1)c1ccc(Br)s1 (stereo not drawn)	i	x	i	i	-15.3	i	x	x	x	x	x	x
O=C(CN1C(=O)NC2(CCCCCC2)C1=O)N1CCC(Cc2ccccc2)CC1	i	-4.94*	i	i	-5.9	i	0.00809	0.0249*	u	0.0119*	0.0168*	0.0105
COc1ccc(N2CC(C(=O)Nc3ccccc3N3CCCC3)CC2=O)c(OC)c1 (stereo not drawn)	i	x	i	i	-16.0	i	x	x	x	x	x	x
O=C(CSc1nnc(CNc2ccccc2)o1)c1ccc2c(c1)OCCO2	i	-4.39*	i	i	1.2	i	0.00592	u	0.0238*	0.00833	u	0.0111
Clc1ccc2c(N/N=C/c3ccccc3Br)ccnc2c1	i	-0.0489	i	i	-3.2	i	x	x	x	x	x	x
Cn1c(=O)c2c(nc(CN3CCN(C(c4ccccc4)c4ccccc4)CC3)n2CC(N)=O)n(C)c1=O	i	-2.61*	i	i	-6.8	i	0.0109	0.00679	0.0297	0.00768	0.0337	u
Cc1onc(-c2ccccc2Cl)c1C(=O)NC(=S)Nc1ccc(C(C)(C)C)cc1	i	6.89*	i	i	-4.5	i	0.00732	0.0118*	0.0312	0.0131*	0.0221	0.013*
COc1ccc(NC(=O)c2ccc(COCC(F)(F)C(F)F)cc2)cc1OC	i	0.657	i	i	-2.2	i	x	x	x	x	x	x
CCc1nnc(SCC(=O)NC2CCCC2)nc1CC	i	0.0113	i	i	-2.8	i	x	x	x	x	x	x
O=C(COc1ccc(Cl)cc1)NNC(=O)c1ccccn1	i	4.44*	i	i	-11.2	i	0.01	0.0191*	0.0338	0.0113*	0.0245	u
CN1/C(=C/C(=O)c2nc(S(C)(=O)=O)ncc2Cl)C(C)(C)c2ccccc21	i	-7.22*	6*	i	-17.2	i	0.00614	u	0.0223*	u	0.0127*	0.01
SMILES	KCNK9 block	KCC2 mod	KCNQ1 inh	KCNK3 inh	hERG protect	KCNQ1 act	KCC2 secondary	KCC2 bumet counter	KCC2 sec2	HEK counter1	KCC2 ouabain	HEK293 Tl flux2
COc1ccccc1N(C(=O)Cn1nnc(-c2ccc(C)o2)n1)C(C(=O)NC1CCCC1)c1ccncc1 (stereo not drawn)	i	x	i	i	-2.8	i	x	x	x	x	x	x
COCCN(C(=O)Cc1ccc(OC)c(OC)c1)c1nc(-c2cc(OC)ccc2OC)cs1	i	x	i	i	-1.1	i	x	x	x	x	x	x
CCCCOC(=O)/C(=C/C=C/c1ccccc1)NC(=O)c1ccccc1	i	-3.13	i	i	-9.5	i	x	x	x	x	x	x
NC(=O)N1c2ccccc2C=Cc2ccccc21	i	0.0568	i	i	-3.9	i	x	x	x	x	x	x
Cc1ccc2nc(-c3ccccc3)c(CN3CCOCC3)n2c1	i	4.34*	i	i	-1.7	i	0.00974	0.006	0.0353	0.00391	0.0206	0.0117
COc1ccc(C(=O)N/N=C/c2c[nH]c3ccccc23)cc1	i	x	i	i	-7.8	i	x	x	x	x	x	x
CC(=O)N/N=C\c1cccc(OC/C=C/c2ccccc2)c1	i	x	i	i	-7.1	i	x	x	x	x	x	x

Screens deposited in PubChem by several laboratories.
